Test results as given in ChEMBL document CHEMBL3868626, “Discovery of novel multi-target indole-based derivatives as potent and selective inhibitors of chikungunya virus replication” (Bioorg Med Chem, 2017).
Active and inactive are the calls of the source. The calls are words filed in the database; no cut-off is given here.

Assays:
Chikungunya virus [1] = assay: Antiviral activity against Chikungunya virus 899 infected in African green monkey Vero cells assessed as inhibition of virus-induced cytopathogenic effect measured 5 days post infection by MTS/PMS based microscopic analysis; type: functional, cell-based; conditions: Chikungunya virus, 899, Vero, 120 h
[2] = Selectivity index, ratio of CC50 for African green monkey Vero cells to EC50 for Chikungunya virus 899 infected in African green monkey Vero cells; type: toxicity, cell-based; conditions: read-out: Ratio CC50/EC50
Summary of the method: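 Ratio of CC50 in uninfected Vero cells (MTS/PMS) to EC50 for inhibition of CHIKV 899-induced CPE in Vero cells, both from logarithmic interpolation.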

[3] = Cytotoxicity against African green monkey Vero cells assessed as reduction in metabolic activity by MTS/PMS based microscopic analysis; type: toxicity, cell-based; conditions: chlorocebus sabaeus
Summary of the method: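 Uninfected Vero cells exposed to compound dilution series; overall metabolic activity measured by MTS/PMS, with microscopic checks of cell/monolayer morphology. CC50 = concentration reducing metabolic activity by 50%, by logarithmic interpolation.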

Chikungunya virus [4] = assay: Antiviral activity against Chikungunya virus 899 pseudoparticles infected in African green monkey BGM cells assessed as inhibition of pseudoparticles entry after 72 hrs by luciferase reporter gene assay; type: functional, cell-based; conditions: Chikungunya virus, 899, BGM
Summary of the method: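 BGM cells at 2.5 × 10^4/well adhered overnight; serial compound dilutions added, then cells infected with lentiviral pseudoparticles bearing CHIKV glycoproteins and firefly luciferase reporter. After 72 h cells lysed and intracellular luciferase activity measured as entry read-out. Mean ± SD, ≥3 independent experiments.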

Chikungunya virus [5] = assay: Antiviral activity against Chikungunya virus 899 infected in African green monkey Vero A cells assessed as reduction in infectious virus particle production incubated for 48 hrs by end-point titration assay; type: functional, cell-based; conditions: for EC50: Chikungunya virus, 899, Vero
Chikungunya virus [6] = assay: Antiviral activity against Chikungunya virus 899 infected in African green monkey Vero A cells assessed as reduction in viral RNA level incubated for 48 hrs by qRT-PCR analysis; type: functional, cell-based; conditions: for EC50: Chikungunya virus, 899, Vero
Chikungunya virus [7] = assay: Antiviral activity against Chikungunya virus 899 infected in African green monkey Vero A cells assessed as inhibition of viral replication at post entry step by measuring reduction in intracellular viral RNA treated up to 6 hrs post infection measured after 24 hrs by qRT-PCR analysis; type: functional, cell-based
Sindbis virus = assay: Antiviral activity against Sindbis virus infected in African green monkey Vero A cells assessed as inhibition of virus-induced cytopathogenic effect measured 5 days post infection by MTS/PMS based microscopic analysis; type: functional, cell-based; conditions: 120 h
Semliki Forest virus = assay: Antiviral activity against Semliki forest virus infected in African green monkey Vero A cells assessed as inhibition of virus-induced cytopathogenic effect measured 5 days post infection by MTS/PMS based microscopic analysis; type: functional, cell-based; conditions: 120 h
[8] = Cytotoxicity against African green monkey BGM cells; type: toxicity, cell-based; conditions: chlorocebus aethiops
Chikungunya virus [9] = assay: Antiviral activity against Chikungunya virus assessed as inhibition of virus replication by cell based assay; type: functional
Chikungunya virus [10] = assay: Antiviral activity against Chikungunya virus 899 infected in African green monkey Vero A cells assessed as inhibition of viral replication at post entry step by measuring reduction in intracellular viral RNA treated 2 hrs post infection measured after 24 hrs by qRT-PCR analysis; type: functional
Chikungunya virus [11] = assay: Antiviral activity against Chikungunya virus 899 infected in African green monkey Vero A cells assessed as inhibition of viral replication by measuring reduction in intracellular viral RNA treated 2 hrs prior to infection measured after 24 hrs by qRT-PCR analysis; type: functional

Row | SMILES | EC50 (Chikungunya virus [1]) [µM] | selectivity ratio [2] | CC50 [3] [µM] | further results
1 | Cn1c(C[S+]([O-])c2ccccc2C(F)(F)F)c(C(=O)OC(C)(C)C)c2cc(O)c(Br)cc21 (centres undefined) | 9.6 | 2.7 | 26 | 
2 | Cn1c(CSc2c(Cl)cccc2Cl)c(C(=O)OC(C)(C)C)c2cc(O)ccc21 | 2.9 | 2.7 | 7.8 | 
3 | Cn1c(CSc2ccc(F)cc2)c(C(=O)OC(C)(C)C)c2cc(O)ccc21 | 4.5 | 3.2 | 11 | 
4 | Cn1c(C[S+]([O-])c2ccc(C(F)(F)F)cc2)c(C(=O)OC(C)(C)C)c2cc(O)ccc21 (centres undefined) | 13 | 1.9 | 24 | 
5 | Cn1c(CSc2ccc(C(F)(F)F)cc2)c(C(=O)OC(C)(C)C)c2cc(O)ccc21 | 3.6 | 3.1 | 11 | 
6 | Cn1c(C[S+]([O-])c2ccc(Cl)cc2)c(C(=O)OC(C)(C)C)c2cc(O)ccc21 (centres undefined) | 8.2 | 11 | 93 | 
7 | CN(C)Cc1c(O)ccc2c1c(C(=O)OC(C)(C)C)c(C[S+]([O-])c1ccccc1C(F)(F)F)n2C (centres undefined) | 22 | 3 | 66 | 
8 | Cn1c(CSc2ccccc2C(F)(F)F)c(C(=O)OC(C)(C)C)c2cc(O)ccc21 | 3.4 | 4.1 | 19 | 
9 | Cn1c(C[S+]([O-])c2ccccc2C(F)(F)F)c(C(=O)OC(C)(C)C)c2cc(O)ccc21 (centres undefined) | 6.5 | 22 | 156 | EC50 (Chikungunya virus [4]): 27 µM; Activity (Chikungunya virus [5]): Dose-dependent effect; EC50 (Chikungunya virus [5]): 1 µM; Activity (Chikungunya virus [6]): Dose-dependent effect; EC50 (Chikungunya virus [6]): 1 µM; inhibition (Chikungunya virus [7]): Active; EC50 (Sindbis virus): 20 µM; EC50 (Semliki Forest virus): 33 µM; CC50 [8]: 50 µM
10 | CN(C)Cc1c(O)ccc2c1c(C(=O)OC(C)(C)C)c(C[S+]([O-])c1c(Cl)cccc1Cl)n2C (centres undefined) | 4.1 | 2.2 | 9.2 | 
11 | CN(C)Cc1c(O)c(Br)cc2c1c(C(=O)OC(C)(C)C)c(C[S+]([O-])c1ccccc1C(F)(F)F)n2C (centres undefined) | 12 | 4.6 | 56 | 
12 | Cn1c(C[S+]([O-])c2c(Cl)cccc2Cl)c(C(=O)OC(C)(C)C)c2cc(O)ccc21 (centres undefined) | 20 | 7.6 | 151 | 
13 | CN(C)Cc1c(O)c(Br)cc2c1c(C(=O)OC(C)(C)C)c(CSc1c(Cl)cccc1Cl)n2C | ≥ 17 |  | 17 | 
14 | Cn1c(C[S+]([O-])c2ccccc2C(F)(F)F)c(C(=O)OC(C)(C)C)c2cc(CO)ccc21 (centres undefined) | 32 | > 14.6 | > 468 | EC50 (Chikungunya virus [4]): 36 µM; EC50 (Chikungunya virus [5]): 10 µM; EC50 (Chikungunya virus [6]): 9 µM; EC50 (Sindbis virus): 96 µM; EC50 (Semliki Forest virus): 128 µM; CC50 [8]: > 60 µM
15 | Cn1c(C[S+]([O-])c2c(Cl)cccc2Cl)c(C(=O)OC(C)(C)C)c2cc(CO)ccc21 (centres undefined) | 30 | 13.2 | 397 | 
16 | Cn1c(C[S+]([O-])c2ccc(F)cc2)c(C(=O)OC(C)(C)C)c2cc(O)ccc21 (centres undefined) | 17 | > 5.7 | > 100 | 
17 | Cn1c(CSc2ccccc2C(F)(F)F)c(C(=O)OC(C)(C)C)c2cc(O)c(Br)cc21 | 9.6 | 2.7 | 26 | 
18 | Cn1c(CSc2ccc(Cl)cc2)c(C(=O)OC(C)(C)C)c2cc(O)ccc21 | 4.8 | 3.2 | 15 | 
19 | Cn1c(CSc2c(Cl)cccc2Cl)c(C(=O)OC(C)(C)C)c2cc(O)c(Br)cc21 | 5.7 | 2.3 | 13 | 
20 | CCOC(=O)c1c(CSc2ccccc2)n(C)c2cc(Br)c(O)c(CN(C)C)c12 [UMIFENOVIR] | 35 | 4.6 | 161 | EC50 (Chikungunya virus [4]): 4.4 µM; EC50 (Chikungunya virus [9]): < 10 µg/mL; inhibition (INH) (Chikungunya virus [10]): >50%; inhibition (INH) (Chikungunya virus [11]): >50%; CC50 [8]: > 60 µM
